The subject of series [1] is dengue virus type 2. As to the kind of experiment: Antiviral activity against DENV-2 infected in human A549 or Mesocricetus auratus BHK21 cells preincubated for 30 mins further incubated for 1 hr followed by replacement of fresh medium containing compounds and measured at 8 hrs post infection by renilla luciferase assay. The format is functional, organism-based. In outline:
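Reporter DENV-2 carrying Renilla luciferase, MOI 1. Inoculum preincubated 30 min with compound, left on cells 1 h, then replaced by fresh medium containing compound. Luciferase read at 8 h p.i., reflecting entry and translation of incoming genome. EC50 is the concentration giving a two-fold drop in luciferase versus control; mean of at least two independent experiments.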

A short description of series [2]: Cytotoxicity against human A549 cells assessed as reduction in cell viability after 48 hrs by MTT assay. The format is cell-based. Background: Tetrazolium dyes change colour on reduction, which living cells bring about.
Series [3] can be described thus: Selectivity index, ratio of CC50 for human A549 or Mesocricetus auratus BHK21 cells to EC50 for antiviral activity against DENV-2 infected in A549or Mesocricetus auratus BHK21 cells. The format is toxicity. The settings on record: read-out: Ratio CC50/EC50.
Series [4] in a line: Half life in simulated intestinal fluid at 50 uM measured up to 120 mins at pH 6.8 by HPLC-MS analysis. The format is ADME. In outline: (§1)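 DMSO stock diluted in acetonitrile, added to PBS (pH 7.4), SGF (pH 1.2) or SIF (pH 6.8) at 50 μM final; shaking water bath 37°C, triplicate. Samples at 0–120 min quenched with acetonitrile containing warfarin internal standard, centrifuged, diluted in methanol:water, analysed by HPLC-MS (C18, ESI positive); quantified by peak area ratio to internal standard.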

The nature of series [5]: Solubility in simulated gastric fluid at 1 mg incubated for 24 hrs in shaker and measured after 24 hrs by shake-flask method based UV-VIS-NIR spectrophotometric analysis. Type of series: physicochemical. Summed up: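 Shake-flask method: 1.0 mg compound in 1 mL simulated gastric fluid (pH 1.2), mixed at 1500 rpm at 37 °C for 24 h, then held at 37 °C for 24 h. Filtered at 0.2 µm and read by UV-VIS-NIR spectrophotometry against a calibration curve. Reported as mean ± SD of two independent experiments run in triplicate.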

A short description of series [6]: Half life in PBS at 50 uM measured up to 120 mins at pH 7.4 by HPLC-MS analysis. The format is physicochemical. Summed up: as §1
Series [7] can be described thus: Solubility in simulated intestinal fluid at 1 mg incubated for 24 hrs in shaker and measured after 24 hrs by shake-flask method based UV-VIS-NIR spectrophotometric analysis. Type of series: physicochemical. In outline: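 Shake-flask method: 1.0 mg compound in 1 mL simulated intestinal fluid (pH 6.8), mixed at 1500 rpm at 37 °C for 24 h, then held at 37 °C for 24 h. Filtered at 0.2 µm and read by UV-VIS-NIR spectrophotometry against a calibration curve. Reported as mean ± SD of two independent experiments run in triplicate.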

The nature of series [8]: Half life in simulated gastric fluid at 50 uM measured up to 120 mins at pH 1.2 by HPLC-MS analysis. Type of series: ADME. Summed up:
as §1

Series [9] in a line: Solubility in PBS at 1 mg incubated for 24 hrs in shaker and measured after 24 hrs by shake-flask method based UV-VIS-NIR spectrophotometric analysis. Type of series: physicochemical. In outline:
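Shake-flask method: 1.0 mg compound in 1 mL PBS (pH 7.4), mixed at 1500 rpm at 37 °C for 24 h, then held at 37 °C for 24 h. Filtered at 0.2 µm and read by UV-VIS-NIR spectrophotometry against a calibration curve. Reported as mean ± SD of two independent experiments run in triplicate.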

The nature of series [10]: Half life in mouse plasma at 50 uM measured up to 120 mins by HPLC-MS analysis. Type of series: ADME, cell-free. In outline: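 Mouse plasma diluted to 80% with PBS, preheated; compound added at 50 μM final from DMSO stock; 37°C shaking, triplicate. Samples at 0–120 min deproteinized with cold acetonitrile plus warfarin internal standard, centrifuged at 4°C, supernatant diluted in methanol:water, HPLC-MS; peak area ratio to internal standard. Enalapril positive control.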

In series [11] the test system is Dengue virus. As to the kind of experiment: Antiviral activity in DENV infected in cells assessed as reduction in intracellular viral RNA level after 48 hrs by RT-PCR analysis.
Series [12] concerns A549. Nature of the series: Cytotoxicity against human A549 cells at 50 uM after 48 hrs by MTT assay. The format is cell-based. To be noted: a549, 48 h.

Results on 27 compounds are retold here after ChEMBL document CHEMBL4359909, “De novo design approaches targeting an envelope protein pocket to identify small molecules against dengue virus” (Eur J Med Chem, 2019).

In brackets after ≈: the same amount, converted by molar mass. Activity calls are given as the source filed them. The calls are words filed in the database; no cut-off is given here.

For `CC1(C)CC(Nc2nccc(NCc3ccc(Cl)cc3)n2)CC(C)(C)N1`, in series [1], the EC50 – broadly, the midpoint of the concentration-response curve – came to 1.8 µM. The half-maximal cytotoxic concentration (CC50) (as a rule, the concentration giving 50% cytotoxicity) at 48 h in series [2] amounted to 21.1 µM. For the same compound, the selectivity ratio in series [3] was 12.

`Clc1ccc(-c2ccc(Nc3ccnc(NCc4cccnc4)n3)cc2)cc1` gave a concentration for a half-maximal effect (EC50) in series [1] of 4.1 µM. Besides, the CC50 at 48 h in series [2] came out at 25.7 µM. Further, the selectivity ratio in series [3] was 6.

Compound `Clc1ccc(Nc2ccnc(NCc3cccnc3)n2)cc1` showed an EC50 in series [1] of 24 µM.

In series [1], `CN1CCN(c2nccc(Nc3ccc(-c4ccc(Cl)cc4)cc3)n2)CC1` returned an EC50 of 3.3 µM. In [2], the half-maximal cytotoxic concentration (CC50) at 48 h came to 23.5 µM. Further, the selectivity ratio in [3] was found to be 5.

As for `CC1(C)CC(Nc2nccc(Nc3ccc(-c4ccccc4)cc3)n2)CC(C)(C)N1`, the half-life at 50 µM in series [4], in [6], in series [8] and in series [10] was over 2 h in each case. The solubility (thermodynamic) (in general, solubility found after equilibrating the solid with the medium) at 24 h was 76 µg/mL (≈ 189 µM) in [5], 580 µg/mL (≈ 1440 µM) in series [7] and 93 µg/mL (≈ 232 µM) in series [9].

On to `CC1(C)CC(Nc2nccc(Nc3ccc(-c4ccc(Cl)cc4)cc3)n2)CC(C)(C)N1`, for which, in series [11], the outcome was Active. Further, the half-maximal effective concentration (EC50) in series [1] came out at 0.18 µM. Also, the 50% cytotoxic concentration (CC50) at 48 h in series [2] came out at 9.8 µM. In series [3], the selectivity ratio amounted to 54.

For the compound `Cc1ccc(CNc2ccnc(NC3CC(C)(C)NC(C)(C)C3)n2)cc1`, in [1], the EC50 was determined as 4.9 µM. Moreover, the 50% cytotoxic concentration (CC50) at 48 h in series [2] amounted to 15.2 µM. Also, the selectivity ratio in series [3] turned out to be 3.

On to `CC1(C)CC(Nc2nccc(NCc3ccc(F)cc3)n2)CC(C)(C)N1`, for which, in series [1], the concentration giving a half-maximal response (EC50) is 1.98 µM. Also, the CC50 at 48 h in series [2] was 12.8 µM. Also, the selectivity ratio in [3] is 7.

`Clc1ccc(-c2ccc(Nc3ccnc(NCCN4CCCCC4)n3)cc2)cc1` displayed a concentration for a half-maximal effect (EC50) in series [1] of 1.1 µM. Also, the CC50 at 48 h in [2] turned out to be 14.3 µM. The selectivity ratio in [3] worked out at 13.

In series [1], `Cc1ccc(-c2ccc(Nc3ccnc(NC4CC(C)(C)NC(C)(C)C4)n3)cc2)cc1` registered a 50% effective concentration (EC50) of 1.51 µM. Also, in [2], the cytotoxic concentration (CC50) at 48 h was determined as 12 µM. In series [3], the selectivity ratio was 8.

In turn, `OCCN1CCN(c2nccc(Nc3ccc(Cl)cc3)n2)CC1` came in with a concentration giving a half-maximal response (EC50) in series [1] of 24 µM.

In turn, `c1ccc(-c2ccc(Nc3ccnc(OCCN4CCOCC4)n3)cc2)cc1` gave an EC50 in series [1] of 39.7 µM.

As for `CC1(C)CC(Nc2nccc(Nc3ccc(Cl)cc3)n2)CC(C)(C)N1`, it took 1.9 µM to reach a half-maximal effect in [1] (EC50). In addition, in series [2], the CC50 at 48 h came to 18.6 µM. In series [3], the selectivity ratio came to 10.

In turn, `Cc1ccc(-c2ccc(Nc3ccnc(NCCN4CCOCC4)n3)cc2)cc1` had a concentration for a half-maximal effect (EC50) in series [1] of 1.8 µM. In [2], the CC50 at 48 h amounted to 10.2 µM. Further, the selectivity ratio in series [3] was determined as 5.

In [1], `c1ccc(-c2ccc(Nc3ccnc(NCCN4CCOCC4)n3)cc2)cc1` showed an EC50 of 8.6 µM. For the same compound, the CC50 at 48 h in series [2] was determined as 59 µM. Moreover, the selectivity ratio in series [3] stood at 7.

The compound `O=C(Nc1ccnc(NCCN2CCOCC2)n1)c1ccc(-c2ccccn2)s1` came in with an EC50 in series [1] of 3.3 µM. Besides, the 50% cytotoxic concentration (CC50) at 48 h in series [2] is 10.5 µM. Besides, the selectivity ratio in series [3] was 4.

In the case of `Clc1ccc(CNc2ccnc(NCc3cccnc3)n2)cc1`, the response in series [1] was half-maximal at 23.7 µM (EC50).

Regarding `COc1ccc(CNc2ccnc(NC3CC(C)(C)NC(C)(C)C3)n2)cc1`, in series [1], the EC50 is 12.5 µM. In addition, in [2], the CC50 at 48 h was 18.3 µM. The selectivity ratio in series [3] came out at 2.

`Cc1ccc(-c2ccc(Nc3ccnc(N4CCN(C)CC4)n3)cc2)cc1` registered an EC50 in series [1] of 4.9 µM. In series [2], the CC50 at 48 h worked out at 27.7 µM. Also, the selectivity ratio in [3] turned out to be 6.

As for `OCCN1CCN(c2nccc(Nc3ccc(-c4ccccc4)cc3)n2)CC1`, the EC50 in [1] was found to be 19.9 µM.

Turning to `Clc1cccc(-c2ccc(Nc3ccnc(NCc4cccnc4)n3)cc2)c1`, the EC50 in [1] turned out to be 3.4 µM. The CC50 at 48 h in [2] came out at 18.5 µM. The selectivity ratio in [3] came to 5.

For `CC1(C)CC(Nc2nccc(Nc3ccc(-c4cccc(Cl)c4)cc3)n2)CC(C)(C)N1`, the outcome in series [11] was Active. This compound also displayed a concentration giving a half-maximal response (EC50) in [1] of 0.54 µM. In addition, the cytotoxic concentration (CC50) at 48 h in series [2] is 5.1 µM. The selectivity ratio in series [3] was determined as 10.

Consider `Clc1ccc(Nc2ccnc(NCCN3CCOCC3)n2)cc1`, for which, in [12], the Activity result is listed as “Non-Toxic”. In series [1], this compound displayed a concentration giving a half-maximal response (EC50) of 23.6 µM. For the same compound, in [2], the CC50 at 48 h turned out to be 89.6 µM. Further, the selectivity ratio in series [3] worked out at 4.

`Clc1ccc(/C=N/Nc2ccnc(NCCN3CCOCC3)n2)c(Cl)c1`: the 50% effective concentration (EC50) in series [1] was determined as 10.6 µM. Also, the CC50 at 48 h in [2] came to 76.5 µM. For the same compound, the selectivity ratio in series [3] is 8.

For `c1ccc(-c2ccc(Nc3ccnc(NCCN4CCCCC4)n3)cc2)cc1`, the half-life at 50 µM in series [4], in [6], in series [8] and in series [10] was over 2 h each time. Moreover, the results for the solubility (thermodynamic) at 24 h in series [5], in [7] and in series [9] were 506 µg/mL (≈ 1350 µM), 324 µg/mL (≈ 867 µM) and 32 µg/mL (≈ 85.7 µM), respectively.

Regarding `Cc1ccc(Nc2ccnc(NCCN3CCOCC3)n2)cc1`, the response in [1] was half-maximal at 21.3 µM (EC50). Besides, in [2], the half-maximal cytotoxic concentration (CC50) at 48 h was over 50 µM. Besides, in series [3], the selectivity ratio was over 2.

Take `CN1CCN(c2nccc(Nc3ccc(-c4cccc(Cl)c4)cc3)n2)CC1`: in series [1], a half-maximal effect (EC50) was put at 2.9 µM. The CC50 at 48 h in series [2] came out at 15.3 µM. Further, in series [3], the selectivity ratio is 5.
